Laboratory results reported in the RNAGym collection of RNA variant scans (doi:10.1126/science.aae0568).
Variants at the floor of the assay were thinned out.

B1: tRNA (parent)
chain: GUUCCGUUGGCGUAAUGGUAACGCGUCUCCCUCCUAAGGAGAAGACUGCGGGUUCGAGUCCCGUACGGAACG

Variants of: B1
Experiment: yeast fitness relative to wild type (ratio to wild type); higher = fitter; tRNA-Arg(CCU), competitive growth, 37 C, YPD
How it was run: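 Amplicons of the tRNA-Arg(CCU) gene were sequenced, 100-nucleotide paired-end, from the start population and from each end population of a pooled yeast competition. The competition, in six parallel replicates, lasted 24 hours in YPD at 37°C. Fitness relative to wild type was calculated from changes in genotype frequencies. Genotypes had to have ≥ 100 starting reads, and estimates < 0.5 were set to 0.5.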

Point of comparison: GUUCAGUUGGCGUAAUGGUAACGCGUUUCCCUCCUAAGAGGAAGACUGCGGGUUCGAGUCCCGUACGGAACG [C5A C27U G39A A40G], yeast fitness 0.577. Against it:
- GUUCCGUUGGCGUAAUGGCAACGCGUCUCCCCCCUAAGGCAAAGACUGCGGGUUCGAGUCCCGUACGGAACG [U19C U32C A40C G41A] — higher, 0.674
- GUUCCGUUGGCGUAAUGGCUACGCGUCUCCCUCCUAAGGAGAAGACUGCGGGUUCGAGUCCCGUACUGUACG [U19C A20U G67U A69U] — lower, 0.53
- GUUCCGUUGGCGUAAUGGUAACGUGUCUCCAUCCUAAGGAGACGACUGCGGGUUCGACUCCCGGACGGAACG [C24U C31A A43C G58C U64G] — lower, ≤ 0.5
- GUUCCGUUGGCGUAAUGGUAACGUGUCUCCCUCCUAAGGAGAAAACUGCGGGUUGAUGUCCCGUACGGAACG [C24U G44A C55G G56A A57U] — higher, 0.79
- GUUCCGUUGGCGUAAUGGUAACGCGUCUCCCUCCUAAGGAGCAGACUGCGGGUUCGAGUCCCGUUUGGAACG [A42C A65U C66U] — lower, 0.558
- GUUCCGUUGGCGUAAUAGUAACGCGUGUCCCUCCUCAGGAGAAGACUGCGGGUACGAGUCCCGUACGGAACG [G17A C27G A36C U54A] — lower, 0.555
- GUUCCGUUGGCGUUAUGGUAACGCGUCUCCCUCCUGAGGGGAAGACUGCGGGUUCGAGUCCCGUACGGAACG [A14U A36G A40G] — lower, ≤ 0.5
- GUUCGGUUGGUGUAAUGGUAACGCGUCUCCCUCCUAAGGAGAAGACUGCGGGUUCGAGUCGCGUACGGAACG [C5G C11U C61G] — lower, ≤ 0.5
- GUUCCGUUGGCGUAAUGGUAACGCGUCUCGCUCCUAAGGAGAAGACUGCGGCUUCGAGUCCUGUACGGAACG [C30G G52C C62U] — lower, ≤ 0.5
- GUUGCGUUGGCGUAAUGGUAACGCGUCUCCCUCCUAAGGAGAAGCCUGCGGGUUCGAGUCCCGUACGGAACG [C4G A45C] — higher, 0.767
- GUUCAGUUGGCGUAAUGGUAACGCGUCUCCCUCCUAGGGAGAAGACUGCGGGUUCGAGUCCCGUUCGGAACG [C5A A37G A65U] — lower, 0.532
- GUUCCGUUGGCGUAAUGGUAACGCGUCUCCCUCCUAACGUGAAGACUGCGAGUUCGAGUUCCGUACGGAACG [G38C A40U G51A C60U] — higher, 0.725
- GUUCCGUUGGCCUAAUGGUAAUGCGUCUCCCUCCUAAGGAGAAGACUGCGGGUUCGAGUUCCGUACGCAACG [G12C C22U C60U G68C] — lower, ≤ 0.5
- GUUCCGUUGGCGUAAUGAUAACGCGUCUCGCUCCUAUGGAGAAGACUGCGGGUUGGAGUCCCGUACGGAACG [G18A C30G A37U C55G] — lower, ≤ 0.5
- GUUCCGUUGGCGUAAUGGUAACGCGUCUCCCUCCUAAGGAGAAGACUGUGGGUUAGAGUCCUGUACGGAACG [C49U C55A C62U] — higher, 0.699
- GUUCCGUUGGCGUAAUGGUUACGCGUCUGCCUUCUAAGGAGAAGACUGCGGGUUCGAGUCCCGUCUGGAACG [A20U C29G C33U A65C C66U] — lower, ≤ 0.5
- GUUCCGUUGGCGGAAUGGUAACGUGUCUCCCUCAUAAGGAGAAGACUGUGGGUUCGAGUCCCAUACGGAACG [U13G C24U C34A C49U G63A] — lower, 0.554
- GUUCGGUUGGCGUAAUGGUCACGCGUCCACCUCCUUAGGUGAAGACUGGGGGUUCGAGUCCCGUACGGAACG [C5G A20C U28C C29A A36U A40U C49G] — lower, ≤ 0.5
- GUUCCGUUGGCGUAAUGGUAACGCGUCUCCGUCCUAAGGAGAACACUGCGGGCUCGAGUCCCGUUCGGAACG [C31G G44C U53C A65U] — lower, ≤ 0.5
- GUUCCGUUGGCGUAAUCGUAACGCGUCUCCCUCCUAAGGAGAAGACUGCGGGGUCGAGUCCCGUACGGAACG [G17C U53G] — lower, ≤ 0.5
- GUUCCAUUGGCGUAAUGGUAACGCGUCUUCCUCCUAAGGAGAAGACUGCGGGUUCGGGCCCUGUACGGAACG [G6A C29U A57G U59C C62U] — lower, ≤ 0.5
- GUUCCGUUGGGGUAAUGGUAGCGCGUCUCCCUCCUAACGACAAGACUGCGGGUUAGAGUCCCGUCCGGAACG [C11G A21G G38C G41C C55A A65C] — lower, 0.525
- GUUCCGUUGGCGUAAUGGUAACGCGACUCCCUCUUAAGGAGAAGACUGCGGGUUCGAGUCCAGUACGGAACG [U26A C34U C62A] — lower, ≤ 0.5
- GUUCCGUAGGCGUAAUGGUAACGCGUCACCCUACUUAGGAGAAGACUGCGGGUUCGAGUCCCGUACGGAACG [U8A U28A C33A A36U] — lower, 0.541
- GUUCCGUUGGCGUAAUGGUAACGCGUCUCCCUCCUAAGGAGAAAACUGCGGGUUCGAGUCCCGUACGGCACG [G44A A69C] — higher, 0.988
- GCUCCGUUGGCGUAAUGGUAACGCGUAUCCCUCCUAAGGAGAAGACUGCGGGUUCGAGUCCAGUACGGAACG [U2C C27A C62A] — higher, 0.641
- GUGCCGUUGGCGUAAUGGUAACGCAUGUCCCUCCUAAGGAGAAGACUGCCGGUUCGAGUCCCGUACGGAACG [U3G G25A C27G G50C] — lower, 0.537
- GUUCCGUUGGCGUAAUGGUAACGCGUCUCCCUUCUAAGGAGAAAACUGCGGGUUCGAGUCCCGUGCGGAACG [C33U G44A A65G] — higher, 0.606
- GUUGUGUUGGCGUAAUGGUAACGCGUCUCCGUCCUAAGGAGAUGACUGCGGGUUCGAGUCCCGUACGGAACG [C4G C5U C31G A43U] — lower, ≤ 0.5
- GUUCCGUUGGCGUAAUGGUAACGCGUCUCUCUCCUAAGGAGAAGACUGCGGGUUCGAGUCCUGUACGCAACG [C30U C62U G68C] — higher, 0.598
- GUUCCGUUAGCGUAAUGGUGACGCGUCUCUCUCCUAAGGAGAAGACUGCGGAUUCGAGUCCCGUACGAAACG [G9A A20G C30U G52A G68A] — lower, ≤ 0.5
- GUUCCGUUGGCGUAAUGGUAACGCGUCUCCCUCCUAAGGAAAAGACUGCGGGUCCGAGUCCCGUACGGAACG [G41A U54C] — higher, 0.814
- GUUCCGUUGGCGUAAUGGUAACGCGUCUCCCUCCUAAGGAGGAGACUGCGGGUUCGAGUCCCGUUCGGAACG [A42G A65U] — higher, 0.689
- GUUCCAUUGGCGUAAUGGUAACGCGUCUCCCUCCUAAGGAGAAAACUGCGCGUUCGAGUCCCGUAUGGAACG [G6A G44A G51C C66U] — lower, ≤ 0.5
- GUCCCGUUGGCGUAAUGGUAACGCGUCUCCCUCCUAAGGAGAAGACUGCGGGUUCGAGUCGCGUACGGAACG [U3C C61G] — higher, 0.604
- GUUUCGUUGGCGUAAUGGUAACGCGUCUCCCUCCUAAGGAGAAGACUACGGGUUCGAGUGCCGUACGGAACG [C4U G48A C60G] — lower, ≤ 0.5
